Source: ChEMBL document CHEMBL2057101, “Fluorocyclines. 2. Optimization of the C-9 side-chain for antibacterial activity and oral efficacy” (J Med Chem, 2012)
Converted amounts (≈) assume the structure as drawn.

Experiments:
Type in all cases: functional
Escherichia coli [1] = test: Antibacterial activity against Escherichia coli ATCC 25922 isolate 107
Outline: (§1)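 MIC by broth microdilution in liquid medium per CLSI, in cation-adjusted Mueller Hinton broth made fresh and held at 4 °C before testing. Horse blood (defibrinated) added to the medium where appropriate. Runs were accepted only when the comparator antibiotics and ATCC QC strains fell within their recommended ranges.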

Streptococcus pneumoniae [2] = test: Antibacterial activity against tetracycline-resistant Streptococcus pneumoniae isolate 160 expressing tetM gene
Staphylococcus aureus [3] = test: Antibacterial activity against tetracycline-susceptible Staphylococcus aureus ATCC 13709 Smith isolate SA100
Outline: (§2)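 Broth microdilution MIC following CLSI methods in cation-adjusted Mueller Hinton broth, prepared fresh and held at 4 °C before testing. Defibrinated horse blood added to the medium where appropriate. Runs accepted when quality control ranges for comparator antibiotics and ATCC QC strains were met.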

Escherichia coli [4] = test: Antibacterial activity against Escherichia coli isolate EC155 expressing tetA gene; outline: as §1
Staphylococcus aureus [5] = test: Antibacterial activity against tetracycline-resistant Staphylococcus aureus isolate SA158 expressing TetK gene
Staphylococcus aureus [6] = test: Antibacterial activity against tetracycline-resistant Staphylococcus aureus isolate SA161 expressing TetM gene; outline: as §2
Streptococcus pneumoniae [7] = test: Antibacterial activity against Streptococcus pneumoniae ATCC 49619 isolate 106; outline: as §1
Klebsiella pneumoniae = test: Antibacterial activity against Klebsiella pneumoniae ATCC 13883; outline: as §1

SMILES | MIC (Escherichia coli [1]) | MIC (Streptococcus pneumoniae [2]) | MIC (Staphylococcus aureus [3]) | MIC (Escherichia coli [4]) | MIC (Staphylococcus aureus [5]) | MIC (Staphylococcus aureus [6]) | MIC (Streptococcus pneumoniae [7]) | MIC (Klebsiella pneumoniae)
Cc1cc(C(=O)Nc2cc(F)c3c(c2O)C(=O)C2=C(O)[C@]4(O)C(=O)C(C(N)=O)=C(O)[C@@H](N(C)C)[C@@H]4C[C@@H]2C3)no1 | > 32 µg/mL | 2 µg/mL (≈ 3.59 µM) | 0.25 µg/mL (≈ 0.449 µM) | > 32 µg/mL | 0.5 µg/mL (≈ 0.898 µM) | 0.5 µg/mL (≈ 0.898 µM) | 2 µg/mL (≈ 3.59 µM) | > 32 µg/mL
CN(C)[C@@H]1C(O)=C(C(N)=O)C(=O)[C@@]2(O)C(O)=C3C(=O)c4c(O)c(NC(=O)[C@@H]5CCN5)cc(F)c4C[C@H]3C[C@@H]12 | 0.25 µg/mL (≈ 0.471 µM) | 0.031 µg/mL (≈ 0.0584 µM) | 0.25 µg/mL (≈ 0.471 µM) | 16 µg/mL (≈ 30.2 µM) | 0.5 µg/mL (≈ 0.942 µM) | 0.13 µg/mL (≈ 0.245 µM) | 0.16 µg/mL (≈ 0.302 µM) | 1 µg/mL (≈ 1.88 µM)
CN(C)[C@@H]1C(O)=C(C(N)=O)C(=O)[C@@]2(O)C(O)=C3C(=O)c4c(O)c(NC(=O)c5cccnc5)cc(F)c4C[C@H]3C[C@@H]12 | > 32 µg/mL | 2 µg/mL (≈ 3.62 µM) | 2 µg/mL (≈ 3.62 µM) | > 32 µg/mL | 16 µg/mL (≈ 29 µM) | 4 µg/mL (≈ 7.24 µM) | 1 µg/mL (≈ 1.81 µM) | > 32 µg/mL
CN(C)[C@@H]1C(O)=C(C(N)=O)C(=O)[C@@]2(O)C(O)=C3C(=O)c4c(O)c(NC(=O)c5ccn(C)n5)cc(F)c4C[C@H]3C[C@@H]12 | > 32 µg/mL | 2 µg/mL (≈ 3.6 µM) | 0.5 µg/mL (≈ 0.9 µM) | > 32 µg/mL | 1 µg/mL (≈ 1.8 µM) | 0.5 µg/mL (≈ 0.9 µM) | 1 µg/mL (≈ 1.8 µM) | > 32 µg/mL
CN(C)[C@@H]1C(O)=C(C(N)=O)C(=O)[C@@]2(O)C(O)=C3C(=O)c4c(O)c(NS(=O)(=O)c5ccccc5)cc(F)c4C[C@H]3C[C@@H]12 | 32 µg/mL (≈ 54.5 µM) | 0.25 µg/mL (≈ 0.425 µM) | 0.5 µg/mL (≈ 0.851 µM) | > 32 µg/mL | 0.5 µg/mL (≈ 0.851 µM) | 1 µg/mL (≈ 1.7 µM) | 0.25 µg/mL (≈ 0.425 µM) | > 32 µg/mL
CN(C)[C@@H]1C(O)=C(C(N)=O)C(=O)[C@@]2(O)C(O)=C3C(=O)c4c(O)c(NC(=O)[C@H]5CCCCN5)cc(F)c4C[C@H]3C[C@@H]12 | 4 µg/mL (≈ 7.16 µM) | 0.5 µg/mL (≈ 0.895 µM) | 2 µg/mL (≈ 3.58 µM) | > 32 µg/mL | 2 µg/mL (≈ 3.58 µM) | 2 µg/mL (≈ 3.58 µM) | 0.5 µg/mL (≈ 0.895 µM) | 16 µg/mL (≈ 28.6 µM)
CN(C)c1ccc(C(=O)Nc2cc(F)c3c(c2O)C(=O)C2=C(O)[C@]4(O)C(=O)C(C(N)=O)=C(O)[C@@H](N(C)C)[C@@H]4C[C@@H]2C3)cc1 | > 32 µg/mL | 8 µg/mL (≈ 13.5 µM) | 0.063 µg/mL (≈ 0.106 µM) | > 32 µg/mL | 0.063 µg/mL (≈ 0.106 µM) | 0.063 µg/mL (≈ 0.106 µM) | 2 µg/mL (≈ 3.36 µM) | > 32 µg/mL
CN(C)c1cc(F)c2c(c1O)C(=O)C1=C(O)[C@]3(O)C(=O)C(C(N)=O)=C(O)[C@@H](N(C)C)[C@@H]3C[C@@H]1C2 | 4 µg/mL (≈ 8.41 µM) | 4 µg/mL (≈ 8.41 µM) | 1 µg/mL (≈ 2.1 µM) | 32 µg/mL (≈ 67.3 µM) | 4 µg/mL (≈ 8.41 µM) | 4 µg/mL (≈ 8.41 µM) | 0.25 µg/mL (≈ 0.526 µM) | 8 µg/mL (≈ 16.8 µM)
CN(C)[C@@H]1C(O)=C(C(N)=O)C(=O)[C@@]2(O)C(O)=C3C(=O)c4c(O)c(NC(=O)c5cccc(C(F)(F)F)c5)cc(F)c4C[C@H]3C[C@@H]12 | > 32 µg/mL | > 32 µg/mL | 0.25 µg/mL (≈ 0.404 µM) | > 32 µg/mL | 0.13 µg/mL (≈ 0.21 µM) | 0.5 µg/mL (≈ 0.807 µM) | > 32 µg/mL | > 32 µg/mL
CN(C)[C@@H]1C(O)=C(C(N)=O)C(=O)[C@@]2(O)C(O)=C3C(=O)c4c(O)c(CNC(=O)CNC(C)(C)C)cc(F)c4C[C@H]3C[C@@H]12 | 32 µg/mL (≈ 55.7 µM) | 4 µg/mL (≈ 6.96 µM) | 16 µg/mL (≈ 27.8 µM) | > 32 µg/mL | 16 µg/mL (≈ 27.8 µM) | > 32 µg/mL | 0.5 µg/mL (≈ 0.87 µM) | > 32 µg/mL
CN(C)c1ccccc1C(=O)Nc1cc(F)c2c(c1O)C(=O)C1=C(O)[C@]3(O)C(=O)C(C(N)=O)=C(O)[C@@H](N(C)C)[C@@H]3C[C@@H]1C2 | > 32 µg/mL | > 32 µg/mL | 0.13 µg/mL (≈ 0.219 µM) | > 32 µg/mL | 0.063 µg/mL (≈ 0.106 µM) | 0.13 µg/mL (≈ 0.219 µM) | 32 µg/mL (≈ 53.8 µM) | > 32 µg/mL
CCCNc1cc(F)c2c(c1O)C(=O)C1=C(O)[C@]3(O)C(=O)C(C(N)=O)=C(O)[C@@H](N(C)C)[C@@H]3C[C@@H]1C2 | 32 µg/mL (≈ 65.4 µM) | 4 µg/mL (≈ 8.17 µM) | 0.5 µg/mL (≈ 1.02 µM) | > 32 µg/mL | 0.5 µg/mL (≈ 1.02 µM) | 0.5 µg/mL (≈ 1.02 µM) | 1 µg/mL (≈ 2.04 µM) | > 32 µg/mL
CN(C)[C@@H]1C(O)=C(C(N)=O)C(=O)[C@@]2(O)C(O)=C3C(=O)c4c(O)c(NC(=O)[C@@H]5CCCCN5C)cc(F)c4C[C@H]3C[C@@H]12 | 0.5 µg/mL (≈ 0.873 µM) | 0.25 µg/mL (≈ 0.437 µM) | 2 µg/mL (≈ 3.49 µM) | > 32 µg/mL | 1 µg/mL (≈ 1.75 µM) | 8 µg/mL (≈ 14 µM) | 0.13 µg/mL (≈ 0.227 µM) | 2 µg/mL (≈ 3.49 µM)
CN(C)[C@@H]1C(O)=C(C(N)=O)C(=O)[C@@]2(O)C(O)=C3C(=O)c4c(O)c(NC(=O)[C@H]5CCCN5)cc(F)c4C[C@H]3C[C@@H]12 | 4 µg/mL (≈ 7.35 µM) | 0.5 µg/mL (≈ 0.918 µM) | 2 µg/mL (≈ 3.67 µM) | 32 µg/mL (≈ 58.8 µM) | 4 µg/mL (≈ 7.35 µM) | 2 µg/mL (≈ 3.67 µM) | 0.13 µg/mL (≈ 0.239 µM) | 8 µg/mL (≈ 14.7 µM)
CN(C)[C@@H]1C(O)=C(C(N)=O)C(=O)[C@@]2(O)C(O)=C3C(=O)c4c(O)c(NCCNC(C)(C)C)cc(F)c4C[C@H]3C[C@@H]12 | 2 µg/mL (≈ 3.66 µM) | 0.25 µg/mL (≈ 0.457 µM) | 1 µg/mL (≈ 1.83 µM) | 16 µg/mL (≈ 29.3 µM) | 1 µg/mL (≈ 1.83 µM) | 4 µg/mL (≈ 7.32 µM) | 0.125 µg/mL (≈ 0.229 µM) | 8 µg/mL (≈ 14.6 µM)
CN(C)[C@@H]1C(O)=C(C(N)=O)C(=O)[C@@]2(O)C(O)=C3C(=O)c4c(O)c(NC(=O)c5ccccc5)cc(F)c4C[C@H]3C[C@@H]12 | > 32 µg/mL | 16 µg/mL (≈ 29 µM) | 0.25 µg/mL (≈ 0.453 µM) | > 32 µg/mL | 0.5 µg/mL (≈ 0.907 µM) | 0.25 µg/mL (≈ 0.453 µM) | 16 µg/mL (≈ 29 µM) | > 32 µg/mL
CN(C)c1cccc(C(=O)Nc2cc(F)c3c(c2O)C(=O)C2=C(O)[C@]4(O)C(=O)C(C(N)=O)=C(O)[C@@H](N(C)C)[C@@H]4C[C@@H]2C3)c1 | > 32 µg/mL | > 32 µg/mL | 0.13 µg/mL (≈ 0.219 µM) | > 32 µg/mL | 0.13 µg/mL (≈ 0.219 µM) | 0.13 µg/mL (≈ 0.219 µM) | > 32 µg/mL | > 32 µg/mL
CN(C)[C@@H]1C(O)=C(C(N)=O)C(=O)[C@@]2(O)C(O)=C3C(=O)c4c(O)c(NC(=O)[C@@H]5C[C@@H](F)CN5C)cc(F)c4C[C@H]3C[C@@H]12 | 4 µg/mL (≈ 6.94 µM) | 0.063 µg/mL (≈ 0.109 µM) | 0.5 µg/mL (≈ 0.867 µM) | > 32 µg/mL | 1 µg/mL (≈ 1.73 µM) | 2 µg/mL (≈ 3.47 µM) | 0.063 µg/mL (≈ 0.109 µM) | 8 µg/mL (≈ 13.9 µM)
CC(C)N1CCC[C@H]1C(=O)Nc1cc(F)c2c(c1O)C(=O)C1=C(O)[C@]3(O)C(=O)C(C(N)=O)=C(O)[C@@H](N(C)C)[C@@H]3C[C@@H]1C2 | 2 µg/mL (≈ 3.41 µM) | ≤ 0.016 µg/mL | 0.5 µg/mL (≈ 0.852 µM) | 8 µg/mL (≈ 13.6 µM) | 0.25 µg/mL (≈ 0.426 µM) | 1 µg/mL (≈ 1.7 µM) | ≤ 0.016 µg/mL | –
CN(C)[C@@H]1C(O)=C(C(N)=O)C(=O)[C@@]2(O)C(O)=C3C(=O)c4c(O)c(NC(=O)[C@H]5CCCN5C)cc(F)c4C[C@H]3C[C@@H]12 | 2 µg/mL (≈ 3.58 µM) | 0.25 µg/mL (≈ 0.448 µM) | 2 µg/mL (≈ 3.58 µM) | 16 µg/mL (≈ 28.6 µM) | 2 µg/mL (≈ 3.58 µM) | 2 µg/mL (≈ 3.58 µM) | 0.25 µg/mL (≈ 0.448 µM) | 4 µg/mL (≈ 7.16 µM)
